Experimental data from ChEMBL document CHEMBL1250446, “Novel targets for Huntington's disease in an mTOR-independent autophagy pathway” (Nat Chem Biol, 2008).
Calls of active or inactive are those of the source. The rule behind the calls is not given here.

What was measured:
COS-7 [1] = experiment: Inhibition of Gsalpha in african green monkey COS7 cells expressing EGFP-HDQ74/m-calpain assessed as increase in LC3-2 level by autophagy induction assay; type: functional, cell-based; conditions: Chlorocebus aethiops
COS-7 [2] = experiment: Induction of autophagy in african green monkey COS7 cells expressing EGFP-HDQ74/m-calpain assessed as decrease in EGFP-HDQ74 aggregation at 500 uM after 48 hrs; type: functional, cell-based; conditions: Chlorocebus aethiops
Danio rerio [3] = species on record: Danio rerio; experiment: Protection of neurodegeneration in zebrafish Huntington's disease model expressing EGFP-tagged huntingtin exon with EGFP-HDQ71 in rod photoreceptor assessed as decrease in […] aggregation at 3 uM
Danio rerio [4] = species on record: Danio rerio; experiment: Protection of neurodegeneration in zebrafish Huntington's disease model expressing EGFP-tagged huntingtin exon with EGFP-HDQ71 in rod photoreceptor assessed as loss of rhodopsin expression at 3 uM
SK-N-SH (Homo sapiens) [5] = experiment: Induction of autophagy in human SK-N-SH cells expressing EGFP-HDQ74 assessed as reduction in EGFP-HDQ74 aggregation at 1 uM after 48 hrs by densitometric analysis
SK-N-MC [6] = experiment: Cytotoxicity against human SK-N-MC cells expressing EGFP-HDQ74 at 1 uM after 48 hrs; type: cell-based
HeLa = experiment: Induction of autophagy in human HeLa cells expressing EGFP-LC3 assessed as increase in LC3-2 level at 400 nM in presence of erythro-9-(3-(2-hydroxynonyl)adenine; type: functional, cell-based
SK-N-SH = experiment: Induction of autophagy in human SK-N-SH cells expressing EGFP-HDQ74 assessed as reduction in EGFP-HDQ74 aggregation at 500 uM after 48 hrs by densitometric analysis; type: functional, cell-based
PC-12 [7] = experiment: Induction of autophagy in rat stable inducible PC12 cells expressing A53T alpha-synuclein assessed as A53T alpha-synuclein clearance at 500 uM after 24 hrs by densitometric analysis; type: functional, cell-based
Method in brief: (§1)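 Inducible PC12 A53T α-synuclein (HA) cells induced with 1 μg/ml doxycycline for 48 h. Doxycycline then removed for 24 h with compound or DMSO. Remaining protein measured by anti-HA immunoblot, densitometry relative to actin.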

COS-7 [8] = experiment: Induction of autophagy in african green monkey COS7 cells expressing EGFP-HDQ74 assessed as huntingtin mutant aggregation at 10 uM after 48 hrs; type: functional, cell-based; conditions: Chlorocebus aethiops
Method in brief: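 COS-7 cells seeded at 1×10⁵/well for 24 h, then transfected with pEGFP-HDQ74 (1.5 μg/well) using LipofectAMINE for 4 h. Compound added, and cells fixed at 48 h and mounted in DAPI. About 200 EGFP-positive cells per sample were scored for presence of aggregates by a blinded observer. Triplicate, at least twice.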

COS-7 [9] = experiment: Induction of autophagy in african green monkey COS7 cells expressing PLC-epsilon assessed as calpain activation at 2.5 uM after 30 mins by immunoblotting analysis; type: functional, cell-based; conditions: Chlorocebus aethiops
Method in brief: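 Calpain activation in COS-7 after 30 min exposure, alongside 2.5 μM thapsigargin where applied; immunoblot of the active calpain small subunit.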

SK-N-MC [10] = experiment: Induction of autophagy in human SK-N-MC cells expressing A53T alpha-synuclein and endogenously I1R/alpha2 AR assessed as increase in A53T alpha-synuclein clearance at 1 uM after 24 hrs by densitometric analysis; type: functional, cell-based
PC-12 [11] = experiment: Induction of autophagy in rat stable inducible PC12 cells expressing A53T alpha-synuclein and endogenously I1R assessed as increase in A53T alpha-synuclein clearance at 1 uM after 24 hrs by densitometric analysis; type: functional, cell-based; method in brief: as §1
PC-12 [12] = experiment: Induction of autophagy in rat stable inducible PC12 cells expressing EGFP-HDQ74 and endogenously I1R assessed as decrease in EGFP-HDQ74 aggregation at 1 uM after 24 hrs by densitometric analysis; type: functional, cell-based
PC-12 [13] = experiment: Induction of autophagy in rat stable inducible PC12 cells assessed as increase in LC3-2 level after 24 hrs by immunoblotting analysis; type: functional, cell-based
Method in brief: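 Endogenous LC3-II in PC12 cells after 24 h exposure; immunoblot densitometry relative to actin.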

SK-N-MC [14] = experiment: Induction of autophagy in human SK-N-MC cells expressing EGFP-HDQ74 and endogenously I1R/alpha2 AR assessed as decrease in EGFP-HDQ74 aggregation at 1 uM after 24 hrs by densitometric analysis; type: functional, cell-based
SK-N-MC [15] = experiment: Induction of autophagy in Atg positive human SK-N-MC cells expressing EGFP-HDQ74 at 1 uM after 48 hrs; type: functional, cell-based
SK-N-SH (Homo sapiens) [16] = experiment: Induction of autophagy in human SK-N-SH cells assessed as increase in LC3-2 level at 3 uM after 24 hrs by immunoblotting analysis
Mus musculus = species on record: Mus musculus; experiment: Induction of autophagy in Atg deficient mouse […] expressing EGFP-HDQ74 at 1 uM after 48 hrs; type: functional

With `O=C(Nc1cc(C(=O)Nc2ccc(S(=O)(=O)O)cc2S(=O)(=O)O)cc(C(=O)Nc2ccc(S(=O)(=O)O)cc2S(=O)(=O)O)c1)Nc1cc(C(=O)Nc2ccc(S(=O)(=O)O)cc2S(=O)(=O)O)cc(C(=O)Nc2ccc(S(=O)(=O)O)cc2S(=O)(=O)O)c1` the Activity (COS-7 [1]) was “Active” and the Activity (COS-7 [2]) was “Active”.
With `CCCC(CCC)C(=O)O` [VALPROIC ACID] the Activity (Danio rerio [3]) was “Active”, the Activity (Danio rerio [4]) was “inactive” and the Activity (SK-N-SH (Homo sapiens) [5]) was “Active”. The Activity (SK-N-MC [6]) was “Non-toxic”.
For `CCOC(=O)C1=C(C)NC(C)=C(C(=O)OC)C1c1cccc([N+](=O)[O-])c1` (stereo not given) [NITRENDIPINE], the Activity (SK-N-SH (Homo sapiens) [5]) was “Active” and the Activity (SK-N-MC [6]) was “Non-toxic”.
In the case of `CN(C)C(=O)C(CCN1CCC(O)(c2ccc(Cl)cc2)CC1)(c1ccccc1)c1ccccc1` [LOPERAMIDE], the Activity (SK-N-SH (Homo sapiens) [5]) was “Active” and the Activity (SK-N-MC [6]) was “Non-toxic”.
In the case of `CCCCCC[C@@H]([C@@H](C)O)n1cnc2c(N)ncnc21` (relative stereo), the Activity (HeLa) was “inactive”.
`C=C[C@@]1(C)CC(=O)[C@]2(O)[C@@]3(C)[C@@H](O)CCC(C)(C)[C@@H]3[C@H](O)[C@H](OC(C)=O)[C@@]2(C)O1` was tested, and the Activity (SK-N-SH) was “inactive” and the Activity (PC-12 [7]) was “inactive”.
With `CO[C@@H]1[C@@H]2OP(=O)(O)OC[C@H]2O[C@H]1n1c(Sc2ccc(Cl)cc2)nc2c(N)ncnc21` the Activity (COS-7 [8]) was “inactive” and the Activity (COS-7 [9]) was “inactive”.
`C1COC(NC(C2CC2)C2CC2)=N1` was tested, and the Activity (SK-N-MC [10]) was “Active”, the Activity (PC-12 [11]) was “Active” and the Activity (PC-12 [12]) was “Active”. The Activity (PC-12 [13]) was “Dose-dependent effect” and the Activity (SK-N-MC [14]) was “Active”.
For `Nc1cc(N2CCCCC2)nc(N)[n+]1[O-]` [MINOXIDIL], the Activity (SK-N-MC [15]) was “Active”, the Activity (SK-N-SH (Homo sapiens) [5]) was “Active” and the Activity (SK-N-SH (Homo sapiens) [16]) was “Active”. For the same compound, the Activity (Mus musculus) was “inactive” and the Activity (SK-N-MC [6]) was “Non-toxic”.
